Experimental data published in article PMC2812011 (Cancer cell, 2009).

Tests used:
[1] = biological target: TEL-Jak2 (Homo sapiens, UniProt O60674+P41212); assay: Stat5 phosphorylation in Ba/F3 TEL-Jak2 cells; assay type: cell-based
[2] = test system: MDA-MB-468 xenografts; assay: MDA-MB-468 xenograft tumor growth; assay type: in vivo, mice; details: MDA-MB-468, 50 mg/kg p.o. once daily, 30 d; p < 0.001, n=7
[3] = test system: MEF-Stat3-YFP tumors; assay: MEF-Stat3-YFP tumor growth in athymic mice; assay type: in vivo; details: 50 mg/kg p.o. once daily, relative to vehicle; p = 0.001, n=6
[4] = biological target: panel of 82 kinases; assay: Kinase selectivity panel of 82 kinases; assay type: biochemical; details: 0.10 µM, at or near Km for ATP; count includes Jak2
How it was run: (§1)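 Kinase selectivity panel of 82 kinases chosen to span the kinome by binding-site similarity and gatekeeper residue. Each kinase was assayed with ATP at or near its Km. The test compound was tested at three concentrations: 0.01, 0.10 and 1.0 µM. Percent inhibition was scored, and kinases inhibited by more than 50% were counted.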

[5] = test system: LN-17 cells; assay: LN-17 prostate cancer cells: pStat3, MTS viability, Annexin V; assay type: cell-based, human
[6] = test system: TEL-Jak3; assay: Stat5 phosphorylation in Ba/F3 TEL-Jak3 cells; assay type: cell-based; details: at or below 1 µM
[7] = test system: pStat3 Tyr705; assay: Constitutive pStat3 in DU145, MDA-MB-468 and MDAH2774 cells; assay type: cell-based, human; details: 2 h, DU145, MDA-MB-468, MDAH2774
[8] = test system: pStat3 Tyr705; assay: pStat3 in MEF-Stat3-YFP tumor lysates; assay type: in vivo, mice; details: 2 h post treatment, 50 mg/kg
[9] = test system: Jak1; details: enzymatic assays, at Km ATP
[10] = test system: Aurora A; assay: Aurora A in kinase panel; assay type: biochemical
How it was run: as §1

[11] = test system: 786-0 renal cell carcinoma vector control xenografts; assay: 786-0 vector control xenograft tumor growth; assay type: in vivo, mice; details: 50 mg/kg, 41 d, p = 0.038, n = 10
[12] = test system: MDAH2774 xenografts; assay: MDAH2774 xenograft tumor growth; assay type: in vivo, mice; details: 26 d, p < 0.001, n=10
[13] = test system: pStat3 Tyr705; assay: Pharmacodynamics in xenograft tumor lysates and sections; assay type: in vivo, mice
[14] = test system: TEL-Jak1; assay: Stat5 phosphorylation in Ba/F3 TEL-Jak1 cells; assay type: cell-based; details: at or below 1 µM
[15] = test system: TEL-Tyk2; assay: Stat5 phosphorylation in Ba/F3 TEL-Tyk2 cells; assay type: cell-based; details: at or below 1 µM
[16] = test system: 786-0 xenografts expressing Stat3C; assay: 786-0 Stat3C xenograft tumor growth; assay type: in vivo, mice; details: 786-0 expressing Stat3C, 50 mg/kg, 41 d
[17] = test system: DU145, MDAH2774, and MDA-MB-468 cells; assay: 72 h viability assay in solid tumor cell lines; assay type: cell-based; details: Homo sapiens
[18] = test system: DU145 xenografts; assay: DU145 xenograft tumor growth; assay type: in vivo, mice; details: DU145, 50 mg/kg p.o. once daily, 26 d; p < 0.001, n=7
[19] = biological target: Jak2 kinase (Homo sapiens, UniProt O60674); assay: Jak2 kinetic studies; assay type: biochemical
Jak2 kinase, sequence (O60674 808-1132): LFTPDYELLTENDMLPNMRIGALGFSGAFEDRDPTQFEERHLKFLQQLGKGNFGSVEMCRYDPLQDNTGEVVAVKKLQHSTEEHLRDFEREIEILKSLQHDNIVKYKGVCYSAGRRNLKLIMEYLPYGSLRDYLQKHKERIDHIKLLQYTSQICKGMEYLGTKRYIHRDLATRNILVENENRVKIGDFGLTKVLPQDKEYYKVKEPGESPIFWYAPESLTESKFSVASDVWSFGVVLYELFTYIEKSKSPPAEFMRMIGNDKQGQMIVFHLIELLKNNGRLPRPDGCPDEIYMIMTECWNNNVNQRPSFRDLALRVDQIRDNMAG

TEL-Jak2, sequence (O60674 849-1132 limits assumed, one chain of several): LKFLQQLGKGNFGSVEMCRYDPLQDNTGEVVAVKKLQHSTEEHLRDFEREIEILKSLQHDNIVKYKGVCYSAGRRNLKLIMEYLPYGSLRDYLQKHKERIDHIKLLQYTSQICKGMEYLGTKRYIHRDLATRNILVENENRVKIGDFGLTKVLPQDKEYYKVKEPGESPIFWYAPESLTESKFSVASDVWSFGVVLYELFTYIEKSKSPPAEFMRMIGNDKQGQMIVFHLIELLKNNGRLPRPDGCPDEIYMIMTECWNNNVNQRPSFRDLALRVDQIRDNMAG

For Cc1cc(Nc2nc(N[C@@H](C)c3ncc(F)cn3)ncc2Cl)n[nH]1 [AZD1480], the IC50 [1] was 46 nM, the growth inhibition [2] was 111% and the tumor growth inhibition [3] was 58%. The “kinases inhibited by greater than 50%” value [4] was 11/82, the “lethal toxicity or weight loss” value (doses tested, 26 days of dosing) was “No lethal toxicity or weight loss” and the “red blood cell counts” value (mouse, in vivo, 10 mg/kg) was “no changes”. The “red blood cell counts decrease” value (mouse, in vivo, 30 mg/kg) was “approximately 13%”, the “pStat3 Tyr705” value ([5]; 24 h) was “Dose-dependent inhibition” and the “apoptotic markers Annexin V and PARP cleavage” value ([5]; 72 h) was “dose-dependent increase”. For the same molecule, the viability ([5]; MTS, 72 h, charcoal-stripped FBS) was “loss of viability”, the “inhibition of STAT5 phosphorylation” value [6] was “little or no inhibition” and the “inhibition of constitutive pStat3 Tyr705” value ([7]; 0.1 µM) was “Significant inhibition”. For the same molecule, the “inhibition of constitutive pStat3 Tyr705” value ([7]; 0.25 –0.5 µM) was “near ablation of signal”, the “pStat3 Tyr705 in tumors” value [8] was “abolished” and the “Jak2 selectivity over Jak1” value [9] was “marginal selectivity over Jak1”. The “Aurora A enzyme activity” value [10] was “inhibited”, the growth inhibition [11] was 48% and the growth inhibition ([12]; MDAH2774, 10 mg/kg twice daily p.o.) was 71%. The growth inhibition ([12]; MDAH2774, 30 mg/kg twice daily p.o., tumor regression) was 139%, the “pHisH3 staining (mitotic marker)” value ([13]; MDAH2774 xenografts, 30 mg/kg, up to 16h post-dose) was “No modulation” and the “recovery of pStat3 Tyr705 expression” value ([13]; by 16 h after single 30 mg/kg dose, MDAH2774 xenografts) was “fully recovered”. The “duration of significant inhibition of pStat3” value ([13]; single dose of 30 mg/kg, MDAH2774 xenografts) was over 10 h, the “expression of p44/42 pMAPK and pAKT Ser473 in tumors” value ([13]; treated tumors compared to control animals) was “No significant change” and the “inhibition of pStat3 Tyr705 in tumor lysates” value ([13]; xenografts harvested 2 h post treatment) was “Complete inhibition”. For the same molecule, the “inhibition of STAT5 phosphorylation” value [14] was “little or no inhibition”, the “inhibition of STAT5 phosphorylation” value [15] was “little or no inhibition” and the growth inhibition [16] was “no growth inhibition”. The GI50 [17] was 2400 to 5400 nM, the growth inhibition [18] was 81% and the Ki [19] was 0.26 nM.
